Measurements published in ChEMBL document CHEMBL2380254, “Optimization of tocotrienols as antiproliferative and antimigratory leads” (Eur J Med Chem, 2013).

Key:
Type in all cases: functional, cell-based
[1] = Antiproliferative activity against mouse +SA cells by MTT assay; conditions: +SA cell
Summary of the method: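 Mouse +SA mammary epithelial cells in serum-free DMEM/F12 with BSA, transferrin, insulin and EGF. Compounds from DMSO stock conjugated to BSA (overnight, 37 °C); 0–40 µM, final DMSO <0.1%. MTT 0.42 mg/mL for 4 h at 37 °C, isopropanol solubilization, OD 570 nm. Cell number from a standard curve; IC50 by non-linear regression.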

MDA-MB-231 [2] = assay: Antimigratory activity against human MDA-MB-231 cells after 24 hrs by wound-healing assay; conditions: MDA-MB-231, 24 h
Summary of the method: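 MDA-MB-231 in RPMI 1640 with 10% FBS grown to >95% confluent monolayer, scratched with a pipette tip and washed. Then 24 h exposure in 0.5% serum at five non-toxic concentrations in DMSO, triplicate, DMSO as negative control. Diff Quick fixed and stained; migrated cells counted in ≥3 random 40× fields. IC50 = concentration inhibiting migration of 50% of cells.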

MCF7 = assay: Antiproliferative activity against human MCF7 cells by MTT assay
Summary of the method: (§1)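 Cells plated at 8 × 10^3/well (MDA-MB-231) or 10^4/well (MCF7) in 96-well plates. Compounds fed in media with 5% FBS (MDA-MB-231) or 1% FBS (MCF7). MTT read-out of viable cells.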

MDA-MB-231 [3] = assay: Antiproliferative activity against human MDA-MB-231 cells by MTT assay; summary of the method: as §1

SMILES | IC50 [1] | IC50 (MDA-MB-231 [2]) | IC50 (MCF7) | IC50 (MDA-MB-231 [3])
CCOC(CCN1COc2cc(C)c3c(c2C1)CC[C@@](C)(CC/C=C(\C)CC/C=C(\C)CCC=C(C)C)O3)OCC | 1 µM |  |  | 
CC(C)=CCC/C(C)=C/CC/C(C)=C/CC[C@]1(C)CCc2cc3c(c(C)c2O1)CN(CCO)CO3 | 0.96 µM |  |  | 
CC(C)=CCC/C(C)=C/CC/C(C)=C/CC[C@]1(C)CCc2c(CO)c(O)c(C)c(C)c2O1 | 2.6 µM |  |  | 
CC(C)=CCC/C(C)=C/CC/C(C)=C/CC[C@]1(C)CCc2c3c(cc(C)c2O1)OCN(CCCCC(=O)O)C3 | 11.9 µM |  |  | 
CC(C)=CCC/C(C)=C/CC/C(C)=C/CC[C@]1(C)CCc2cc(O)c(CO)c(C)c2O1 | 6.6 µM |  |  | 
CC(C)=CCC/C(C)=C/CC/C(C)=C/CC[C@]1(C)CCc2c3c(c(C)c(C)c2O1)OCN(CCCO)C3 | 2.5 µM | 8.1 µM | > 20 µM | 9.6 µM
CC(C)=CCC/C(C)=C/CC/C(C)=C/CC[C@]1(C)CCc2c3c(c(C)c(C)c2O1)OCN(CCCCC(=O)O)C3 | 1.8 µM |  |  | 
CC(C)=CCC/C(C)=C/CC/C(C)=C/CC[C@]1(C)CCc2c3c(c(C)c(C)c2O1)OCN(Cc1ccccc1)C3 | 2 µM |  | > 20 µM | 27.3 µM
CC(C)=CCC/C(C)=C/CC/C(C)=C/CC[C@]1(C)CCc2c3c(cc(C)c2O1)OCN(C)C3 | 1.3 µM |  |  | 
COc1ccc(CCN2COc3cc4c(c(C)c3C2)O[C@](C)(CC/C=C(\C)CC/C=C(\C)CCC=C(C)C)CC4)cc1OC | 0.84 µM |  |  | 
CC(C)=CCC/C(C)=C/CC/C(C)=C/CC[C@]1(C)CCc2cc(O)cc(C)c2O1 [DELTA-TOCOTRIENOL] |  | > 40 µM |  | 
CC(C)=CCC/C(C)=C/CC/C(C)=C/CC[C@]1(C)CCc2c3c(c(C)c(C)c2O1)OCN(C)C3 | 2.2 µM |  |  | 
CC(C)=CCC/C(C)=C/CC/C(C)=C/CC[C@]1(C)CCc2c(CO)c(O)cc(C)c2O1 | > 20 µM |  |  | 
CC(C)=CCC/C(C)=C/CC/C(C)=C/CC[C@]1(C)CCc2c3c(cc(C)c2O1)OCN(CCCCCC(=O)O)C3 | 5.1 µM |  |  | 
CC(C)=CCC/C(C)=C/CC/C(C)=C/CC[C@]1(C)CCc2c3c(c(C)c(C)c2O1)OCN(CCO)C3 | 1.7 µM |  |  | 
CC(C)=CCC/C(C)=C/CC/C(C)=C/CC[C@]1(C)CCc2c3c(c(C)c(C)c2O1)OCN(Cc1cccc([N+](=O)[O-])c1)C3 | 24.6 µM |  |  | 
C=CCN1COc2c(C)c(C)c3c(c2C1)CC[C@@](C)(CC/C=C(\C)CC/C=C(\C)CCC=C(C)C)O3 | 11.6 µM |  |  | 
CC(C)=CCC/C(C)=C/CC/C(C)=C/CC[C@]1(C)CCc2c3c(cc(C)c2O1)OCN(Cc1cccc([N+](=O)[O-])c1)C3 | 29.1 µM |  |  | 
CC(C)=CCC/C(C)=C/CC/C(C)=C/CC[C@]1(C)CCc2c3c(c(C)c(C)c2O1)OCN(C1CCN(Cc2ccccc2)CC1)C3 | 8.7 µM |  |  | 
CC(C)=CCC/C(C)=C/CC/C(C)=C/CC[C@]1(C)CCc2c3c(c(C)c(C)c2O1)OCN(CC1CCNCC1)C3 | 4.6 µM |  | > 20 µM | 0.8 µM
CC(C)=CCC/C(C)=C/CC/C(C)=C/CC[C@]1(C)CCc2c3c(c(C)c(C)c2O1)OCN(CCCCCC(=O)O)C3 | 5 µM |  |  | 
CC(C)=CCC/C(C)=C/CC/C(C)=C/CC[C@]1(C)CCc2c3c(cc(C)c2O1)OCN(CCO)C3 | 4.2 µM | 1.3 µM | 6 µM | > 5 µM
CCOC(CCN1COc2c(C)c(C)c3c(c2C1)CC[C@@](C)(CC/C=C(\C)CC/C=C(\C)CCC=C(C)C)O3)OCC | 9.3 µM |  |  | 
